ChEMBL document CHEMBL3352067, “1,8-Naphthyridines IX. Potent anti-inflammatory and/or analgesic activity of a new group of substituted 5-amino[1,2,4]triazolo[4,3-a][1,8]naphthyridine-6-carboxamides, of some their Mannich base derivatives and of one novel substituted …” (Eur J Med Chem, 2014)

Tests used:
Mus musculus [1] = assay: Antinociceptive activity in Swiss mouse assessed as inhibition of acetic acid-induced writhing at 100 mg/kg, po administered 1 hr prior to acetic acid challenge measured for 30 mins; assay type: functional
Outline: (§1)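 Swiss mice (25–35 g, either sex), fasted overnight, given compound orally in 0.5% methylcellulose; controls received vehicle; groups of 8–10. Writhes, scored as complete extension of either hind limb, counted over 30 min after injection of the noxious agent. Percent inhibition derived from the difference in writhing between treated and control groups.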

Rattus norvegicus [2] = assay: Antiinflammatory activity in Wistar rat assessed as inhibition of carrageenan-induced paw oedema at 100 mg/kg, po administered 1 hr prior to carrageenan challenge; assay type: functional
Outline: (§2)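 Wistar rats (250–300 g, either sex), fasted overnight, dosed by oral gavage with compound suspended in 0.5% methylcellulose; controls got vehicle. Groups of 8–10. 1 h later 0.1 mL 1% carrageenan injected subcutaneously into hind paw plantar surface; paw volume measured by plethysmometer immediately and 3 h later. Inhibition calculated from swelling difference versus controls (control = 100).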

[3] = Antiplatelet activity in guinea pig platelet rich plasma assessed as inhibition of ADP-induced aggregation by aggregometry; assay type: functional, cell-free; settings: Cavia porcellus
Outline: (§3)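 Guinea pig blood drawn by cardiac puncture into 3.8% citrate (1:9). PRP obtained by spinning at 180 g for 15 min, PPP at 2000 g for 10 min. PRP preincubated 5 min at 37 °C with compound or DMSO (≤0.5% final), then aggregation triggered by U46619, ADP or arachidonic acid. Born turbidimetry at 37 °C with stirring; percent inhibition versus control; tested within 3 h.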

[4] = Antiplatelet activity in guinea pig platelet rich plasma assessed as inhibition of arachidonic acid-induced aggregation by aggregometry; assay type: functional, cell-free; settings: Cavia porcellus; outline: as §3
[5] = Antiplatelet activity in guinea pig platelet rich plasma assessed as inhibition of U46619-induced aggregation by aggregometry; assay type: functional, cell-free; settings: Cavia porcellus; outline: as §3
Mus musculus [6] = assay: Antinociceptive activity in Swiss mouse assessed as inhibition of acetic acid-induced writhing at 50 mg/kg, po administered 1 hr prior to acetic acid challenge measured for 30 mins; assay type: functional; outline: as §1
Rattus norvegicus [7] = assay: Antiinflammatory activity in Wistar rat assessed as inhibition of carrageenan-induced paw oedema at 50 mg/kg, po administered 1 hr prior to carrageenan challenge; assay type: functional; outline: as §2
Mus musculus [8] = assay: Sedative activity in Swiss mouse assessed as inhibition of spontaneous locomotor activity at 100 mg/kg, po measured for 30 mins by open-field test; assay type: organism-based; parameters: dose 100 mg/kg, route oral; settings: in vivo, 0.5 h
Outline: (§4)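 Swiss mice (25-35 g, either sex), fasted overnight, given compound orally by gavage suspended in 0.5% methylcellulose; vehicle controls; groups of 8-10. Spontaneous locomotor activity recorded by videocamera with video-tracking as distance (m) travelled in 30 min; Student's t-test vs controls.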

Mus musculus [9] = assay: Antinociceptive activity in Swiss mouse assessed as inhibition of acetic acid-induced writhing at 25 mg/kg, po administered 1 hr prior to acetic acid challenge measured for 30 mins; assay type: functional; outline: as §1
Mus musculus [10] = assay: Antinociceptive activity in Swiss mouse assessed as inhibition of acetic acid-induced writhing at 12.5 mg/kg, po administered 1 hr prior to acetic acid challenge measured for 30 mins; assay type: functional; outline: as §1
Mus musculus [11] = assay: Sedative activity in Swiss mouse assessed as inhibition of spontaneous locomotor activity at 50 mg/kg, po measured for 30 mins by open-field test; assay type: organism-based; parameters: dose 50 mg/kg, route oral; settings: in vivo, 0.5 h; outline: as §4
Mus musculus [12] = assay: Sedative activity in Swiss mouse assessed as inhibition of spontaneous locomotor activity at 25 mg/kg, po measured for 30 mins by open-field test; assay type: organism-based; parameters: dose 25 mg/kg, route oral; settings: in vivo, 0.5 h; outline: as §4
Rattus norvegicus [13] = assay: Acute gastrolesivity in Wistar rat assessed as stomach lesions at 10 mg/kg, po measured after 5 hrs; assay type: toxicity, organism-based; parameters: dose 10 mg/kg, route oral; settings: in vivo
Outline: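 Wistar rats (250-300 g, either sex), fasted overnight, dosed by oral gavage in 0.5% methylcellulose (1 mL 100 g^-1); groups of 8-10. Stomachs excised 5 h post-dose, fixed with 2% formalin, opened along greater curvature, examined by stereomicroscope by blinded observer. Read-out: number of rats with gastric damage over number treated.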

Rattus norvegicus [14] = assay: Antiinflammatory activity in Wistar rat assessed as inhibition of carrageenan-induced paw oedema at 25 mg/kg, po administered 1 hr prior to carrageenan challenge; assay type: functional; outline: as §2
Rattus norvegicus [15] = assay: Antiinflammatory activity in Wistar rat assessed as inhibition of carrageenan-induced paw oedema at 12.5 mg/kg, po administered 1 hr prior to carrageenan challenge; assay type: functional; outline: as §2
Rattus norvegicus [16] = assay: Antiinflammatory activity in Wistar rat assessed as inhibition of carrageenan-induced paw oedema at 6.25 mg/kg, po administered 1 hr prior to carrageenan challenge; assay type: functional; outline: as §2

CCN(CC)C(=O)c1c(N2CCN(C)CC2)c2cccnc2n2c(CN3CCOCC3)nnc12
inhibition in vivo at 100 mg/kg (Mus musculus [1]): 37% | inhibition in vivo at 100 mg/kg (Rattus norvegicus [2]): 8%

CC(=O)Oc1ccccc1C(=O)O [ASPIRIN]
IC50 [3]: > 500 µM | IC50 [4]: 45 µM | IC50 [5]: > 500 µM

CCN(CC)C(=O)c1c(N2CCN(C)CC2)c2cccnc2n2c(CN3CCN(C)CC3)nnc12
inhibition in vivo at 100 mg/kg (Mus musculus [1]): 0% | inhibition in vivo at 100 mg/kg (Rattus norvegicus [2]): 0%

CNC(=O)c1c(NC(C)C)c2cccnc2n2c(C(C)C)nnc12
inhibition in vivo at 50 mg/kg (Mus musculus [6]): 11% | inhibition in vivo at 100 mg/kg (Mus musculus [1]): 67% | inhibition in vivo at 100 mg/kg (Rattus norvegicus [2]): 50% | inhibition in vivo at 50 mg/kg (Rattus norvegicus [7]): 3% | Activity (Mus musculus [8]): Toxic

CCN(CC)C(=O)c1c(N2CCN(CCO)CC2)c2cccnc2n2c(C(C)C)nnc12
inhibition in vivo at 25 mg/kg (Mus musculus [9]): 48% | inhibition in vivo at 50 mg/kg (Mus musculus [6]): 96% | inhibition in vivo at 100 mg/kg (Mus musculus [1]): 85% | inhibition in vivo at 12.5 mg/kg (Mus musculus [10]): 13% | inhibition in vivo at 100 mg/kg (Rattus norvegicus [2]): 0% | Activity (Mus musculus [8]): Toxic | Activity (Mus musculus [11]): Toxic | Activity (Mus musculus [12]): Toxic

COc1ccc2c(c1)c(CC(=O)O)c(C)n2C(=O)c1ccc(Cl)cc1 [INDOMETHACIN]
Activity (Rattus norvegicus [13]): Toxic

CCCNC(=O)c1c(NC(C)C)c2cccnc2n2c(C(C)C)nnc12
inhibition in vivo at 50 mg/kg (Mus musculus [6]): 0% | inhibition in vivo at 100 mg/kg (Mus musculus [1]): 0% | inhibition in vivo at 100 mg/kg (Rattus norvegicus [2]): 72% | inhibition in vivo at 50 mg/kg (Rattus norvegicus [7]): 63% | inhibition in vivo at 25 mg/kg (Rattus norvegicus [14]): 70% | inhibition in vivo at 12.5 mg/kg (Rattus norvegicus [15]): 44% | inhibition in vivo at 6.25 mg/kg (Rattus norvegicus [16]): 19%
